Read-outs that look alike come from different tables or passages of the source.
How the values were obtained:
Theileria equi [1] = experiment: Viability test; format: cell-based
Outline: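 After 96 h exposure in the growth assay, treated or untreated infected RBCs were moved into drug-free complete medium with fresh uninfected horse RBCs. Cultured a further 72 h at 37 °C under micro-aerophilic gas, with medium replaced every 24 h. Parasite recrudescence/viability was scored on Giemsa-stained blood smears.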

Theileria equi [2] = experiment: In vitro growth inhibitory assay of Theileria equi in MASP culture; format: cell-based; conditions: for in vitro growth inhibition versus control well: p < 0.05; for morphological changes observed in treated parasites: in vitro treatment, at 96 h, Giemsa-stained smears; for IC50: read-out: IC50 value for growth inhibition of T. equi
Outline: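 T. equi-infected horse RBCs from MASP culture, diluted to 1% parasitaemia with uninfected ELISA-negative horse RBCs. Medium: M199 with 40% equine serum, antibiotics and 200 μM hypoxanthine. Test compounds at 1–200 μM or 125–1000 nM, triplicate wells, 96 h at 37 °C under 5% CO2/3% O2; drug medium renewed every 24 h. Percent parasitaemia followed over time; IC50 by curve fitting; two-way ANOVA with Bonferroni (p < 0.05).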

horse RBCs = experiment: In vitro haemolytic assay; format: cell-based
[3] = In vitro cytotoxicity assay; format: cell-based, horse; conditions: horse, PHA-stimulated horse PBMCs
horse PBMCs = experiment: In vitro cytotoxicity assay; format: cell-based
[4] = 48 h, 72 h and 96 h, 250 nM–1000 nM

SMILES	parasite multiplication in the viability test (Theileria equi [1]; after 96 h treatment with 750 nM and 1000 nM)	in vitro growth inhibition versus control well (Theileria equi [2]; 24 h, 500, 750 and 1000 nM)	in vitro growth inhibition versus control well (Theileria equi [2]; [4])	morphological changes observed in treated parasites (Theileria equi [2])	IC50 (Theileria equi [2]; 96 h of culture) [µM]	haemolytic activity on horse RBCs (horse RBCs; 10 μM–2000 μM, 90 min) [%]	parasite multiplication in the viability test (Theileria equi [1]; after 96 h treatment with 500 nM–1000 nM)	in vitro growth inhibition versus control well (Theileria equi [2]; 24 h, 750 and 1000 nM)	haemolytic activity on horse RBCs (horse RBCs; highest concentration of 2000 μM)	parasite multiplication in the viability test (Theileria equi [1]; after 96 h treatment with 50 μM–200 μM)	in vitro growth inhibition versus control well (Theileria equi [2]; 24 h, 100 μM and 200 μM)	in vitro growth inhibition versus control well (Theileria equi [2]; 48 h, 72 h and 96 h, 5 μM–200 μM)	IC50 (Theileria equi [2]; Theileria equi, 96 h) [µM]	Specific selective index (SSI) with respect to host's RBC (horse RBCs; CC50 on horse RBCs / IC50 on T. equi)	CC50 at 24 h [3] [µM]	Specific selective index (SSI) with respect to host's PBMC (horse PBMCs; CC50 on horse PBMCs / IC50 on T. equi)	cytotoxicity to horse PBMCs (horse PBMCs; highest concentration 1000 μM, 24 h)
CCCCCCCCCC[N+](C)(C)C.[Br-] [DTAB, Decyl trimethyl ammonium bromide]	failed to multiply further	significant difference	significant (p < 0.05) growth inhibition	devoid of internal structures, showing pycnotic and degenerative appearances	0.558	< 3											
CCCCCCCCCCCC[N+](C)(C)C.[Br-] [DDTAB, dodecyl trimethyl ammonium bromide]			significant (p < 0.05) growth inhibition	devoid of internal structures, showing pycnotic and degenerative appearances	0.47		failed to multiply further	significant difference	more								
C[N+](C)(C)CCCCCCCCCC[N+](C)(C)C [DMB, Decamethonium bromide]				devoid of internal structures, showing pycnotic and degenerative appearances		< 3				failed to multiply further	significant difference	significant (p < 0.05) growth inhibition	14	16035.38	7200	514.50	less than 10%
